In ChEMBL document CHEMBL3351710, “Synthesis of novel thiadiazolotriazin-4-ones and study of their mosquito-larvicidal and antibacterial properties” (Eur J Med Chem, 2014):
≈ marks a conversion by molar mass, not a printed value.

Tests used:
[1] = tested on: Escherichia coli; assay: Antibacterial activity against Escherichia coli MTCC-725 assessed as zone of inhibition at 1 ug/ml; assay type: functional; details: read-out: DIZ
In short: (§1)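 Disc diffusion on Nutrient Agar. Strains were first grown on NA for 24 h at 37 °C, then spread as a lawn. Compounds were dissolved in DMSO. Sterile 6 mm discs were saturated with test solution, dried under laminar flow and placed on the inoculated plates. Plates were incubated at 37 °C for 18–24 h, and clear-zone diameters were measured.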

[2] = tested on: Aeromonas hydrophila; assay: Antibacterial activity against Aeromonas hydrophila MTCC-1739 assessed as zone of inhibition at 1 ug/ml; assay type: functional; details: read-out: DIZ; in short: as §1
[3] = tested on: Anopheles stephensi; assay: Larvicidal activity against Anopheles stephensi late III or early IV instar larvae assessed as mortality after 24 hrs; assay type: functional; details: for LC50: Anopheles stephensi, iv, 24 h
In short: (§2)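 25 late III/early IV instar larvae in 250 mL water per beaker, exposed to a range of concentrations; a negative control ran with each set and malathion served as reference insecticide. Mortality was scored after 24 h in triplicate per sample. LC50 with 95% confidence limits was derived by Abbott's formula and log probit analysis.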

[4] = tested on: Anopheles stephensi; assay: Larvicidal activity against Anopheles stephensi late III or early IV instar larvae assessed as mortality after 24 hrs relative to untreated control; assay type: functional; in short: as §2
[5] = tested on: Staphylococcus aureus; assay: Antibacterial activity against Staphylococcus aureus MTCC-7443 assessed as zone of inhibition at 1 ug/ml; assay type: functional; details: read-out: DIZ; in short: as §1
[6] = tested on: Bacillus subtilis; assay: Antibacterial activity against Bacillus subtilis MTCC-441 assessed as zone of inhibition at 1 ug/ml; assay type: functional; details: read-out: DIZ; in short: as §1
[7] = tested on: Mus musculus; assay: Toxicity in po dosed Swiss albino mouse after 72 hrs; assay type: organism-based; details: in vivo
[8] = tested on: Staphylococcus aureus; assay: Antibacterial activity against Staphylococcus aureus MTCC-7443 assessed as zone of inhibition at 10 ug/disc; assay type: functional; details: read-out: DIZ; in short: as §1
[9] = tested on: Bacillus subtilis; assay: Antibacterial activity against Bacillus subtilis MTCC-441 assessed as zone of inhibition at 10 ug/disc; assay type: functional; details: read-out: DIZ; in short: as §1
[10] = tested on: Escherichia coli; assay: Antibacterial activity against Escherichia coli MTCC-725 assessed as zone of inhibition at 10 ug/disc; assay type: functional; details: read-out: DIZ; in short: as §1
[11] = tested on: Aeromonas hydrophila; assay: Antibacterial activity against Aeromonas hydrophila MTCC-1739 assessed as zone of inhibition at 10 ug/disc; assay type: functional; details: read-out: DIZ; in short: as §1

Row | SMILES | zone of inhibition at 1 µg/mL [1] | zone of inhibition at 1 µg/mL [2] | LC90 [3] | LC50 [3] | Ratio [4] | zone of inhibition at 1 µg/mL [5] | zone of inhibition at 1 µg/mL [6] | MLD [7] | zone of inhibition at 10 µg/disc [8] | zone of inhibition at 10 µg/disc [9] | zone of inhibition at 10 µg/disc [10] | zone of inhibition at 10 µg/disc [11]
1 | Cc1cc(Cl)ccc1OCc1nn2c(=O)c(C(C)(C)C)nnc2s1 | 18.9 mm | 19.6 mm | 71.45 µg/mL (≈ 196 µM) | 49.3 µg/mL (≈ 135 µM) | 0.17 | 12.6 mm |  |  |  |  |  | 
2 | CC(=O)c1ccc(OCc2nn3c(=O)c(C(C)(C)C)nnc3s2)cc1 | 22.7 mm | 19.3 mm | 135.9 µg/mL (≈ 379 µM) | 86.6 µg/mL (≈ 242 µM) | 0.1 | 18.7 mm | 25.7 mm | 1.82 g/kg |  |  |  | 
3 | CC(C)(C)c1nnc2sc(COc3ccc(I)cc3)nn2c1=O |  |  | 124.77 µg/mL (≈ 282 µM) | 77.5 µg/mL (≈ 175 µM) | 0.11 |  | 11.9 mm |  |  |  |  | 
4 | CC(C)(C)c1nnc2sc(COc3cc(Cl)c(Cl)cc3Cl)nn2c1=O | 16.5 mm | 17.5 mm | 115.05 µg/mL (≈ 274 µM) | 81.6 µg/mL (≈ 194 µM) | 0.11 | 22.4 mm | 19.3 mm |  |  |  |  | 
5 | CC(C)(C)c1nnc2sc(COc3ccccc3Cl)nn2c1=O | 19.5 mm | 16.5 mm | 113.57 µg/mL (≈ 324 µM) | 72.8 µg/mL (≈ 208 µM) | 0.12 | 16.6 mm | 18.9 mm |  |  |  |  | 
6 | CC(C)(C)c1nnc2sc(C(C)(C)Oc3ccc(Cl)cc3)nn2c1=O | 21.1 mm | 22.4 mm | 87.49 µg/mL (≈ 231 µM) | 55.2 µg/mL (≈ 146 µM) | 0.15 | 19.6 mm | 18.4 mm | 2.26 g/kg |  |  |  | 
7 | CC(C)(C)c1nnc2sc(COc3ccccc3)nn2c1=O | 10.9 mm |  | 120.98 µg/mL (≈ 382 µM) | 79.2 µg/mL (≈ 250 µM) | 0.11 | 12.3 mm |  |  |  |  |  | 
8 | COc1ccccc1OCc1nn2c(=O)c(C(C)(C)C)nnc2s1 | 15.6 mm | 13.9 mm | 37.78 µg/mL (≈ 109 µM) | 25.7 µg/mL (≈ 74.2 µM) | 0.34 | 21.7 mm | 19.2 mm |  |  |  |  | 
9 | CC(C)(C)c1nnc2sc(COc3ccc(O)cc3)nn2c1=O | 14.3 mm | 10.5 mm | 32.11 µg/mL (≈ 96.6 µM) | 21.7 µg/mL (≈ 65.3 µM) | 0.4 | 11.7 mm |  | 1.36 g/kg |  |  |  | 
10 | CC(C)(C)c1nnc2sc(COc3ccccc3[N+](=O)[O-])nn2c1=O | 11.7 mm | 9.6 mm | 105.04 µg/mL (≈ 291 µM) | 70.5 µg/mL (≈ 195 µM) | 0.12 | 19.8 mm | 16.8 mm |  |  |  |  | 
11 | Cc1cccc(C)c1OCc1nn2c(=O)c(C(C)(C)C)nnc2s1 | 11.4 mm | 10.4 mm | 115.2 µg/mL (≈ 334 µM) | 103 µg/mL (≈ 298 µM) | 0.11 |  | 9.8 mm |  |  |  |  | 
12 | Cc1cc(C)c(C)c(OCc2nn3c(=O)c(C(C)(C)C)nnc3s2)c1 | 18.9 mm | 15.6 mm | 45.05 µg/mL (≈ 126 µM) | 39.8 µg/mL (≈ 111 µM) | 0.29 | 17.6 mm | 15.6 mm |  |  |  |  | 
13 | CC(C)(C)c1nnc2sc(COc3ccc(Cl)cc3Cl)nn2c1=O |  | 9.7 mm | 73.2 µg/mL (≈ 190 µM) | 48.7 µg/mL (≈ 126 µM) | 0.18 | 10.8 mm | 12.9 mm |  |  |  |  | 
14 | CC(C)(C)c1nnc2sc(COc3ccc(Cl)cc3)nn2c1=O | 13.9 mm | 12.5 mm | 90.45 µg/mL (≈ 258 µM) | 61.3 µg/mL (≈ 175 µM) | 0.14 |  | 11.2 mm |  |  |  |  | 
15 | CCOC(=O)CC(SP(=S)(OC)OC)C(=O)OCC (configuration not stated) [MALATHION] |  |  | 12.01 µg/mL (≈ 36.4 µM) | 8.7 µg/mL (≈ 26.3 µM) |  |  |  |  |  |  |  | 
16 | CN[C@@H]1[C@H](O[C@H]2[C@H](O[C@H]3[C@H](O)[C@@H](O)[C@H](N=C(N)N)[C@@H](O)[C@@H]3N=C(N)N)O[C@@H](C)[C@]2(O)C=O)O[C@@H](CO)[C@H](O)[C@H]1O [STREPTOMYCIN] |  |  |  |  |  |  |  |  | 31.5 mm | 33.6 mm | 26.3 mm | 22.4 mm
